Screening data as filed in PubChem.
PRMT1 FP inh: inhibitors of human PRMT1. inhibition, % at 2.79 µM. recombinant PRMT1, activity-based probe fluorescence polarization. 370,000 tested, 1.3% active. Q99873;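 active means inhibition above about 21% made by adding two undisclosed values, limit read from the data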
rCAG binder-1: binds r(CAG) RNA repeats. r(CAG) RNA repeat, TO-PRO-1 dye displacement fluorescence. inhibition, % at 3 µM. 370,000 tested, 1.3% active. AID 651821;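 active means inhibition above the plate cutoff, the mean of all test compounds on that plate plus 3 SD, cut at about 35% in these data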;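 further: higher means more dye released from RNA so lower well fluorescence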
TCR CD3 inh: inhibitors of human TCR-CD3 interaction | TAMRA-labeled TCR probe fluorescence, biochemical | inhibition, % at 9.4 µM | 360,000 tested, 0.37% active | AID 651800; in the data active means inhibition above about 19%;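 further: recombinant mutant TCR 2C K166C tagged with TAMRA read by polarization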
ABHD4 inh: inhibits mouse alpha/beta hydrolase domain 4. Q8VD66. purified mABHD4, FP-Rh probe fluorescence polarization. inhibition, % at 8.92 µM. 370,000 tested, 0.54% active;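 active means inhibition exceeding the mean over every tested compound plus 3 SD, cut at about 30% in these data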
Target sequence (Q8VD66 whole entry, looked up, the tested form may be a part): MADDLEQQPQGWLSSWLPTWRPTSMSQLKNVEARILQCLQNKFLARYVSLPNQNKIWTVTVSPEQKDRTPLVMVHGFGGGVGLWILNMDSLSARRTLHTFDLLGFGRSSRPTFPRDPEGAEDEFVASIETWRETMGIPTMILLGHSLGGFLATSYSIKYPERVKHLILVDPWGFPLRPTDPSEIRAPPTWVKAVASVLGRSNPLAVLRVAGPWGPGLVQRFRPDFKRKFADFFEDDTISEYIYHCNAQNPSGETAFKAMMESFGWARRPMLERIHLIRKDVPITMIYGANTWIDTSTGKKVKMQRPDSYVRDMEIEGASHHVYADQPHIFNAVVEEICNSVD
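Assay system: mABHD4 protein; medium: HEPES pH 7.0, NaCl, Pluronic buffer; dosing: 8.92 µM, single dose; schedule: 45 min + 60 min at 25 °C; signal: FP readout, ex 525 nm / em 598 nm; read-out: normalized percent inhibition of probe labeling; repeats: single replicate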
SIAE primary: inhibitors of human sialic acid acetylesterase SIAE; Q9HAT2; SIAE FP-Rh probe binding, fluorescence polarization; inhibition, % at 9.66 µM; 370,000 tested, 0.69% active;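 active means inhibition above a cutoff: mean of compounds within the control limits plus 3 SD of those, cut at about 17% in these data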
rCAG binder conf: r(CAG) RNA repeat binding, confirmation. inhibition, % at 3 µM. TO-PRO-1 dye displacement fluorescence. AID 652065. shares compounds with rCAG binder-1. 4,300 tested, 70% active;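 active means inhibition above a per-plate cutoff, the mean inhibition of sample wells plus 3 SD, cut at about 35% in these data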;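 further: loss of TO-PRO-1 fluorescence as compound displaces dye from 1x1 AA loop RNA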
DNA CAG counter: counter-screen for rCAG RNA binders: DNA CAG dye complex inhibitors; d(CAG) DNA oligo TO-PRO-1 dye displacement, fluorescence; shares compounds with rCAG binder-1; inhibition, % at 3 µM; AID 652068; 4,300 tested, 94% active;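 active means inhibition above its plate's cutoff, the mean test-well inhibition plus 3 SD, cut at about 4.8% in these data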;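 further: hits displace the dye from DNA and so lower well fluorescence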
DNA CAG DR: DNA CAG dye complex inhibition, dose response counter-screen; shares compounds with rCAG binder-1; DNA CAG/GTC duplex TO-PRO-1 dye displacement fluorescence; IC50, µM; 250 tested, 20% active; in the data active means IC50 below about 10 µM
dCAG DNA bind: inhibits DNA CAG/GTC TO-PRO-1 complex, rCAG binder counter-screen; shares compounds with rCAG binder-1; d(CAG) DNA duplex TO-PRO-1 dye displacement, fluorescence; IC50, µM; 30 tested, 80% active; AID 720649
rCAG binder-2: binds r(CAG) RNA repeats in late stage dose response; shares compounds with rCAG binder-1; r(CAG) RNA TO-PRO-1 dye displacement, fluorescence; IC50, µM; 30 tested, 100% active
Hits are given with their value; i = inactive; nt = no result given. Compounds with a hit are over-represented: about 3.3% of the library has one in this group of screens. Unless noted, how the calls were made is not given here.

SMILES	PRMT1 FP inh	rCAG binder-1	TCR CD3 inh	ABHD4 inh	SIAE primary	rCAG binder conf	DNA CAG counter	others
CCn1c2ccccc2c2cc(NC(=O)COC(=O)c3ccccc3O)ccc21	i	i	i	i	i	nt	nt
Cc1ccc(S(=O)(=O)NC(=O)c2ccc(-c3ccc(C)c4ccccc34)o2)cc1	i	76.8	i	i	i	72.6	28.2	DNA CAG DR=8.4
C(=N/N1CCN(c2ccccc2)CC1)/c1ccco1	i	i	nt	i	i	nt	nt
Cc1ccc(NC(=O)c2cccc(Oc3ccc([N+](=O)[O-])cc3)c2)c(C(=O)O)c1	i	85	i	i	i	74	38
COc1cccc(/C=C2/NC(=O)NC2=O)c1OCC(=O)Nc1ccccc1	i	i	i	i	i	nt	nt
Cc1ccccc1S(=O)(=O)NC(=O)C1(C)CCN1C(=O)c1ccccc1CCc1ccccc1 (stereo unspecified)	i	50	i	i	i	41	10
CC(Nc1cccc2ccccc12)C(=O)N/N=C/c1ccc([N+](=O)[O-])cc1 (stereo unspecified)	i	i	i	i	i	nt	nt
CC(C)C[C@H]1COc2cc(Br)ccc2S(=O)(=O)N1Cc1cn(CCC2OCCCO2)nn1	i	i	nt	i	i	nt	nt
Nc1cc(=O)n(Cc2ccccc2)c(N)c1C(=O)NCc1ccccc1	i	i	i	i	i	nt	nt
C/C(CC(=O)Nc1ccc(Cl)c(C(F)(F)F)c1)=N\NC(=O)c1ccccc1O	i	53.1	i	i	i	i	i
O=C(CCc1c[nH]c2ccccc12)NC(Cc1ccccc1)C(=O)O (stereo unspecified)	i	36	i	i	i	i	i
O=C1CC(c2ccccc2)=NN1c1ccccc1	i	52.5	i	i	i	i	4.8
O=C(NCCc1ccc2c(c1)OCO2)c1cc(-c2ccccc2)c(N2CCOCC2)s1	i	i	nt	i	i	nt	nt
CC[C@@H](C)[C@H](NC(=O)Cc1c(C)c2c(cc(C)c3c(C)c(C)oc32)oc1=O)C(=O)O	i	35	i	i	i	i	5.7
CN(C)C(CNC(=O)C1CCN(S(=O)(=O)c2cccc(Cl)c2Cl)CC1)c1ccccc1 (stereo unspecified)	i	i	i	i	i	nt	nt
CC(c1ccccc1)C(NC(=O)OCC1c2ccccc2-c2ccccc21)C(=O)O (stereo unspecified)	i	46	i	i	i	42	8.9
Cc1ccc(C(C)C)c(OCc2ccc(C(=O)N/N=C/c3ccc(C(=O)O)cc3)cc2)c1	i	i	i	i	i	nt	nt
CCCS(=O)(=O)c1c(S(=O)(=O)CCC)c2c(N)cccn2c1C(=O)OC	i	i	i	i	i	nt	nt
CCOC(=O)N1CCN(C(=O)C[C@H]2C[C@@]3(C(=O)OC)C(=C[C@H](C(C)C)O[C@@H]3C3CC3)N(CCC3=CCCCC3)C2=O)CC1	i	i	nt	i	i	nt	nt
Cc1cc(OCC(=O)NC(Cc2ccc(Cl)cc2)C(=O)O)c2c(C)c(C)c(=O)oc2c1 (stereo unspecified)	i	45.1	i	i	i	41.6	9.4
CC(C)S(=O)(=O)C1=NSC2=NC(=O)/C(=C\c3ccc(-c4cccc(C(=O)O)c4)o3)C(=N)N21	i	72	i	i	i	74	29	DNA CAG DR=i;dCAG DNA bind=1.3;rCAG binder-2=0.33
COc1ccc(S(=O)(=O)NNC(=O)c2cc3cc4ccccc4nc3s2)cc1	i	35	i	i	i	i	6.4
O=C(N[C@@H](Cc1ccc(Br)cc1)C(=O)O)OCC1c2ccccc2-c2ccccc21	i	39	i	i	i	69	28
O=[N+]([O-])c1cc(C(F)(F)F)ccc1NC1CCN(Cc2ccccc2)C1 (stereo unspecified)	i	i	i	i	i	nt	nt
CCOc1ccc(-n2c(=S)sc3c(=O)[nH]c(SCC(=O)C(C)(C)C)nc32)cc1	i	37.2	i	i	i	66.2	30.1
SMILES	PRMT1 FP inh	rCAG binder-1	TCR CD3 inh	ABHD4 inh	SIAE primary	rCAG binder conf	DNA CAG counter	others
COC(=O)c1sccc1NC(=O)CSc1ccccc1NS(=O)(=O)c1ccc(Br)cc1	i	45.5	i	i	i	50.4	14.9
Cc1ccc(C(=O)Nc2ccccc2C(=O)NC(Cc2c[nH]c3ccccc23)C(=O)O)cc1 (stereo unspecified)	i	61	i	i	i	63	24
O=C(CCc1nc2ccccc2s1)OCC(=O)c1ccccc1	i	i	i	i	i	nt	nt
Cc1c(Br)cc(-c2nnco2)cc1Br	i	39.5	i	i	i	i	i
Fc1ccc(-c2nc3ccc(Br)cn3c2Cc2cccc(F)c2)cc1	i	48.1	i	i	i	i	9.0
COc1cc(-n2c(C)nc3cc(C(=O)N4CC(C)CC(C)C4)ccc32)cc(OC)c1OC (stereo unspecified)	i	i	nt	i	i	nt	nt
CCCC(NC(=O)Cc1c(C)c2cc3c(C)c(C)oc3c(C)c2oc1=O)C(=O)N[C@@H](Cc1ccccc1)C(=O)O (stereo partly specified)	i	i	i	i	i	nt	nt
O=C(NC(Cc1c[nH]c2ccccc12)C(=O)O)OCC1c2ccccc2-c2ccccc21 (stereo unspecified)	i	69	i	i	i	59	18
CC(c1ccco1)N(C(=O)c1ccccc1NS(=O)(=O)c1cc([N+](=O)[O-])ccc1Cl)c1ccccn1 (stereo unspecified)	i	57.7	i	i	i	53.2	20.6
CCOc1ccc(Cn2c(O)cc(=O)[nH]c2=O)cc1	i	47	i	i	i	i	i
CCC(Sc1nc2ccsc2c(=O)n1Cc1ccc(C(=O)O)cc1)C(=O)Nc1ccc(Cl)cc1 (stereo unspecified)	i	71.6	i	i	i	70.2	34.3	DNA CAG DR=i
CC(C)CCNC(=O)[C@H]1COC(O)([C@H](Cc2ccccc2)NC(=O)[C@@H](NC(=O)OCc2ccccc2)C(C)C)CN1C (stereo partly specified)	i	nt	nt	i	i	nt	nt
CCN1C(=O)/C(=C\c2ccco2)C(C(=O)OC)=C1C	i	i	i	i	i	nt	nt
Cc1cc(N/N=C/c2ccc(F)cc2)nc(NCc2ccccc2)n1	i	i	i	i	i	nt	nt
